Source: ChEMBL document CHEMBL1137436, “Development of Tyrocidine A analogues with improved antibacterial activity” (2007)
Converted amounts (≈) assume the structure as drawn. Where a SMILES comes first, the peptide text is derived from it. [ ]: non-standard residue; d: D form. Orn = NCCC[C@H](N)C(=O)O

Assays:
[1] = test system: Bacillus subtilis; experiment: Antibacterial activity against Bacillus subtilis MRL 18734 in presence of 25 mg/L calcium by microdilution method; type: functional
How it was run: (§1)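 CLSI broth microdilution MIC. Compounds dissolved in cation-adjusted Mueller-Hinton broth (CAMHB), or in a little DMSO then broth. Overnight cultures suspended in saline to 0.5 McFarland, diluted 1:100 in CAMHB, added to wells of diluted compound. Drug-free wells quantitatively subcultured to confirm actual colony counts. Calcium at 25 or 50 mg/L.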

[2] = test system: Staphylococcus aureus; experiment: Antibacterial activity against methicillin-resistant Staphylococcus aureus ATCC 33592 in presence of 25 mg/L calcium by microdilution method; type: functional
How it was run: (§2)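 CLSI broth microdilution in cation-adjusted Mueller-Hinton broth (CAMHB); compounds dissolved in CAMHB or a little DMSO then broth. Overnight cultures suspended in saline to 0.5 McFarland, diluted 1:100 in CAMHB and added to wells of diluted compound. Drug-free wells subcultured quantitatively for actual colony counts. Calcium at 25 or 50 mg/L as the line states.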

[3] = test system: Staphylococcus epidermidis; experiment: Antibacterial activity against methicillin-resistant Staphylococcus epidermidis MRL 19010 in presence of 25 mg/L calcium by microdilution method; type: functional; how it was run: as §2
[4] = test system: Staphylococcus aureus; experiment: Antibacterial activity against methicillin-susceptible Staphylococcus aureus ATCC 29213 in presence of 25 mg/L calcium by microdilution method; type: functional; how it was run: as §2
[5] = test system: Enterococcus faecalis; experiment: Antibacterial activity against vancomycin-resistant Enterococcus faecalis MRL 17001 in presence of 25 mg/L calcium by microdilution method; type: functional; how it was run: as §2
[6] = test system: Escherichia coli; experiment: Antibacterial activity against Escherichia coli ATCC 25922 in presence of 25 mg/L calcium by microdilution method; type: functional; how it was run: as §1
[7] = test system: Bacillus cereus; experiment: Antibacterial activity against Bacillus cereus MRL 18731 in presence of 25 mg/L calcium by microdilution method; type: functional; how it was run: as §1
[8] = test system: Enterococcus faecalis; experiment: Antibacterial activity against Enterococcus faecalis ATCC 29212 in presence of 25 mg/L calcium by microdilution method; type: functional; how it was run: as §2
[9] = test system: Bacillus cereus; experiment: Antibacterial activity against Bacillus cereus MRL 18731 in presence of 50 mg/L calcium by microdilution method; type: functional
How it was run: (§3)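 CLSI broth microdilution. Compounds dissolved in cation-adjusted Mueller-Hinton broth (CAMHB), or in a small amount of DMSO followed by broth. Overnight cultures suspended in saline to 0.5 McFarland, diluted 1:100 in CAMHB and added to wells of diluted compound. Drug-free wells subcultured quantitatively to give actual colony counts. Calcium tested at 50 mg/L, alongside the standard 25 mg/L.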

[10] = test system: Enterococcus faecalis; experiment: Antibacterial activity against vancomycin-resistant Enterococcus faecalis MRL 17001 in presence of 50 mg/L calcium by microdilution method; type: functional; how it was run: as §2
[11] = test system: Staphylococcus aureus; experiment: microbe, parasite or virus in culture; conditions: ATCC 33592
[12] = test system: Escherichia coli; experiment: Antibacterial activity against Escherichia coli ATCC 25922 in presence of 50 mg/L calcium by microdilution method; type: functional; how it was run: as §1
[13] = test system: Bacillus subtilis; experiment: Antibacterial activity against Bacillus subtilis MRL 18734 in presence of 50 mg/L calcium by microdilution method; type: functional; how it was run: as §3
[14] = test system: Staphylococcus epidermidis; experiment: Antibacterial activity against methicillin-resistant Staphylococcus epidermidis MRL 19010 in presence of 50 mg/L calcium by microdilution method; type: functional; how it was run: as §2
[15] = test system: Staphylococcus aureus; experiment: microbe, parasite or virus in culture; conditions: ATCC 29213
[16] = test system: Enterococcus faecalis; experiment: Antibacterial activity against Enterococcus faecalis ATCC 29212 in presence of 50 mg/L calcium by microdilution method; type: functional; how it was run: as §2

Row | SMILES | MIC [1] | MIC [2] | MIC [3] | MIC [4] | MIC [5] | MIC [6] | MIC [7] | MIC [8] | MIC [9] | MIC [10] | MIC [11] | MIC [12] | MIC [13] | MIC [14] | MIC [15] | MIC [16]
1 | CC(C)C[C@@H]1NC(=O)[C@H](CCCN)NC(=O)[C@H](C(C)C)NC(=O)[C@H](Cc2ccc(O)cc2)NC(=O)[C@H](CCCCN)NC(=O)[C@H](CC(N)=O)NC(=O)[C@@H](CCCCN)NC(=O)[C@H](Cc2c(F)c(F)c(F)c(F)c2F)NC(=O)[C@@H]2CCCN2C(=O)[C@@H](Cc2ccccc2)NC1=O | 2 µg/mL | 8 µg/mL | 4 µg/mL | 8 µg/mL | 4 µg/mL | 32 µg/mL | 4 µg/mL | 16 µg/mL |  |  |  |  |  |  |  | 
2 | CC(C)C[C@@H]1NC(=O)[C@H](CCCN)NC(=O)[C@H](C(C)C)NC(=O)[C@H](Cc2ccc(O)cc2)NC(=O)[C@H](CCCCN)NC(=O)[C@H](CC(N)=O)NC(=O)[C@@H](CCCCN)NC(=O)[C@H](Cc2ccccc2)NC(=O)[C@@H]2CCCN2C(=O)[C@@H](Cc2ccccc2)NC1=O | 2 µg/mL | 16 µg/mL | 4 µg/mL | 16 µg/mL | 8 µg/mL | 32 µg/mL | 16 µg/mL | 32 µg/mL |  |  |  |  |  |  |  | 
3 | CC(C)C[C@@H]1NC(=O)[C@H](CCCN)NC(=O)[C@H](C(C)C)NC(=O)[C@H](Cc2c(F)c(F)c(F)c(F)c2F)NC(=O)[C@H](CCC(N)=O)NC(=O)[C@H](CC(N)=O)NC(=O)[C@@H](Cc2ccccc2)NC(=O)[C@H](Cc2c(F)c(F)c(F)c(F)c2F)NC(=O)[C@@H]2CCCN2C(=O)[C@@H](Cc2ccccc2)NC1=O | 128 µg/mL | > 256 µg/mL | 256 µg/mL | > 256 µg/mL | 32 µg/mL | > 256 µg/mL | 256 µg/mL | 32 µg/mL |  |  |  |  |  |  |  | 
4 | CC(C)C[C@@H]1NC(=O)[C@H](CCCN)NC(=O)[C@H](C(C)C)NC(=O)[C@H](Cc2ccc(O)cc2)NC(=O)[C@H](CCCCN)NC(=O)[C@H](CC(N)=O)NC(=O)[C@@H](Cc2ccccc2)NC(=O)[C@H](Cc2c(F)c(F)c(F)c(F)c2F)NC(=O)[C@@H]2CCCN2C(=O)[C@@H](Cc2ccccc2)NC1=O | 8 µg/mL | 8 µg/mL | 4 µg/mL | 16 µg/mL | 4 µg/mL | > 256 µg/mL | 8 µg/mL | 4 µg/mL |  |  |  |  |  |  |  | 
5 | CC(C)C[C@@H]1NC(=O)[C@H](CCCN)NC(=O)[C@H](C(C)C)NC(=O)[C@H](Cc2ccc(O)cc2)NC(=O)[C@H](CCC(N)=O)NC(=O)[C@H](CC(N)=O)NC(=O)[C@@H](CCCCN)NC(=O)[C@H](Cc2ccccc2)NC(=O)[C@@H]2CCCN2C(=O)[C@@H](Cc2ccccc2)NC1=O | 16 µg/mL | 64 µg/mL | 32 µg/mL | 32 µg/mL | 32 µg/mL | 128 µg/mL | 64 µg/mL | 64 µg/mL |  |  |  |  |  |  |  | 
6 | CC(C)C[C@@H]1NC(=O)[C@H](CCCN)NC(=O)[C@H](C(C)C)NC(=O)[C@H](Cc2c(F)c(F)c(F)c(F)c2F)NC(=O)[C@H](CCC(N)=O)NC(=O)[C@H](CC(N)=O)NC(=O)[C@@H](Cc2ccccc2)NC(=O)[C@H](Cc2ccccc2)NC(=O)[C@@H]2CCCN2C(=O)[C@@H](Cc2ccccc2)NC1=O | 8 µg/mL | 16 µg/mL | 2 µg/mL | 16 µg/mL | 2 µg/mL | > 256 µg/mL | 8 µg/mL | 2 µg/mL |  |  |  |  |  |  |  | 
7 | CC(C)C[C@@H]1NC(=O)[C@H](CCCN)NC(=O)[C@H](C(C)C)NC(=O)[C@H](Cc2ccc(O)cc2)NC(=O)[C@H](CCC(N)=O)NC(=O)[C@H](CC(N)=O)NC(=O)[C@@H](Cc2ccccc2)NC(=O)[C@H](Cc2c(F)c(F)c(F)c(F)c2F)NC(=O)[C@@H]2CCCN2C(=O)[C@@H](Cc2ccccc2)NC1=O | 4 µg/mL | 16 µg/mL | 8 µg/mL | 8 µg/mL | 8 µg/mL | > 256 µg/mL | 4 µg/mL | 4 µg/mL |  |  |  |  |  |  |  | 
8 | CC(C)C[C@@H]1NC(=O)[C@H](CCCN)NC(=O)[C@H](C(C)C)NC(=O)[C@H](Cc2ccc(O)cc2)NC(=O)[C@H](CCC(N)=O)NC(=O)[C@H](CC(N)=O)NC(=O)[C@@H](Cc2ccccc2)NC(=O)[C@H](Cc2ccccc2)NC(=O)[C@@H]2CCCN2C(=O)[C@@H](Cc2ccccc2)NC1=O [TYROCIDINE A] (cyclo(F[dF]NQYV[Orn]L[dF]P)) | 16 µg/mL | 32 µg/mL | 16 µg/mL | 32 µg/mL | 16 µg/mL | > 128 µg/mL | 16 µg/mL | 16 µg/mL |  |  |  |  |  |  |  | 
9 | CCCCCCCCCC(=O)N[C@@H](Cc1c[nH]c2ccccc12)C(=O)N[C@H](CC(N)=O)C(=O)N[C@@H](CC(=O)O)C(=O)N[C@@H]1C(=O)NCC(=O)N[C@@H](CCCN)C(=O)N[C@@H](CC(=O)O)C(=O)N[C@H](C)C(=O)N[C@@H](CC(=O)O)C(=O)NCC(=O)N[C@H](CO)C(=O)N[C@@H]([C@H](C)CC(=O)O)C(=O)N[C@@H](CC(=O)c2ccccc2N)C(=O)O[C@@H]1C | 1 µg/mL | 1 µg/mL | 1 µg/mL | 1 µg/mL | 2 µg/mL | > 128 µg/mL | 0.5 µg/mL | 1 µg/mL | 0.25 µg/mL | 1 µg/mL | 0.25 µg/mL (≈ 0.154 µM) | > 128 µg/mL | 0.25 µg/mL | 0.5 µg/mL | 0.25 µg/mL (≈ 0.154 µM) | 1 µg/mL
10 | CC(C)C[C@@H]1NC(=O)[C@H](CCCN)NC(=O)[C@H](C(C)C)NC(=O)[C@H](Cc2ccc(O)cc2)NC(=O)[C@H](CCCCN)NC(=O)[C@H](CC(N)=O)NC(=O)[C@@H](Cc2ccccc2)NC(=O)[C@H](Cc2ccccc2)NC(=O)[C@@H]2CCCN2C(=O)[C@@H](Cc2ccccc2)NC1=O (cyclo(F[dF]NKYV[Orn]L[dF]P)) | 2 µg/mL | 4 µg/mL | 2 µg/mL | 4 µg/mL | 2 µg/mL | 128 µg/mL | 2 µg/mL | 2 µg/mL |  |  |  |  |  |  |  | 
